# Experimental data published in ChEMBL document CHEMBL1914299, “Synthesis and antitumor activity of β-carboline 3-(substituted-carbohydrazide) derivatives” (Bioorg Med Chem, 2011).
# Calls of active or inactive are those of the source. No cut-off for these calls is given here.
# What was measured:
# UACC-62 = experiment: Antitumor activity against human UACC62 cells by SRB colorimetric assay; assay type: functional, cell-based
# In short: (§1)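 NCI sulforhodamine B colorimetric growth assay in 96-well plates. Each compound tested at four concentrations in 10-fold dilutions. Doxorubicin as positive control. IC50 taken from concentration–response curves as the concentration giving 50% reduction in cell growth versus untreated control cells.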
# [1] = Antitumor activity against human PCO3 cells by SRB colorimetric assay; assay type: functional, cell-based; in short: as §1
# Mus musculus [2] = experiment: Antitumor activity against mouse Ehrlich Ascitic tumor xenografted in BALB/c mouse assessed as reduction of tumor volume in paw at 10 mg/kg, ip administered every 3 days for 15 days measured on day 9 by plethysmograph analysis; assay type: functional, organism-based; set-up: dose 10 mg/kg
# Mus musculus [3] = experiment: Antitumor activity against mouse Ehrlich Ascitic tumor xenografted in BALB/c mouse assessed as reduction of tumor volume in paw at 30 mg/kg, ip administered every 3 days for 15 days measured on day 9 by plethysmograph analysis; assay type: functional, organism-based; set-up: dose 30 mg/kg
# In short: (§2)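 Ehrlich tumor cells collected from ascitic fluid and counted by Trypan blue exclusion, viability above 90%. Cells diluted in 0.9% PBS to […]. Injected sub-plantar into right hind paw of Balb/C mice (20–35 g), 2.5 × 10⁶ viable cells. Compound given ip every 3 days over 15 days, vehicle 0.9% saline, 5-fluorouracil 10 mg/kg as positive control. Paw volume measured by plethysmometer every 3 days until sacrifice on day 15.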
# 786-0 = experiment: Antitumor activity against human 786-0 cells by SRB colorimetric assay; assay type: functional, cell-based; in short: as §1
# Mus musculus [4] = experiment: Antiinflammatory activity in mouse Ehrlich Ascitic tumor xenografted BALB/c mouse assessed as reduction in paw edema at 30 mg/kg, ip administered every 3 days for 15 days by plethysmograph analysis; assay type: functional, organism-based; set-up: dose 30 mg/kg; in short: as §2
# MCF7 = experiment: Antitumor activity against human MCF7 cells by SRB colorimetric assay; assay type: functional, cell-based; in short: as §1
# HT-29 = experiment: Antitumor activity against human HT-29 cells by SRB colorimetric assay; assay type: functional, cell-based; in short: as §1
# NCI-H460 = experiment: Antitumor activity against human NCI-H460 cells by SRB colorimetric assay; assay type: functional, cell-based; in short: as §1
# K562 = experiment: Antitumor activity against human K562 cells by SRB colorimetric assay; assay type: functional, cell-based; in short: as §1
# OVCAR = experiment: Antitumor activity against human OVCAR cells by SRB colorimetric assay; assay type: functional, cell-based; in short: as §1
# Mus musculus [5] = experiment: Acute toxicity in BALB/c mouse at 30 mg/kg, ip; assay type: organism-based; set-up: dose 30 mg/kg, route intraperitoneal; settings: in vivo
# Mus musculus [6] = experiment: Antitumor activity against mouse Ehrlich Ascitic tumor xenografted in BALB/c mouse assessed as reduction in paw edema at 30 mg/kg, ip administered every 3 days for 15 days measured on day 12 and day 15 by plethysmograph analysis; assay type: functional, organism-based; set-up: dose 30 mg/kg; in short: as §2
smiles,measurement,setting,value
CN(C)c1ccc(/C=N/NC(=O)c2cc3c([nH]c4ccccc43)c(-c3cccc([N+](=O)[O-])c3)n2)cc1,IC50,UACC-62,1.34 µM
same,IC50,[1],4.18 µM
same,Activity,Mus musculus [2],Active
same,Activity,Mus musculus [3],Active
same,IC50,786-0,0.04 µM
same,Activity,Mus musculus [4],Active
same,IC50,MCF7,0.63 µM
same,IC50,HT-29,9.8 µM
same,IC50,NCI-H460,2.11 µM
same,IC50,K562,0.24 µM
same,IC50,OVCAR,0.19 µM
same,Activity,Mus musculus [5],Non-toxic
same,Activity,Mus musculus [6],Active
O=c1[nH]cc(F)c(=O)[nH]1,Activity,Mus musculus [2],Active
CC(C)=NNC(=O)c1cc2c([nH]c3ccccc32)c(-c2ccc(N(C)C)cc2)n1,IC50,UACC-62,10.1 µM
same,IC50,[1],19 µM
same,IC50,786-0,26.5 µM
same,IC50,MCF7,16.8 µM
same,IC50,HT-29,35.6 µM
same,IC50,NCI-H460,25.4 µM
same,IC50,K562,23.4 µM
same,IC50,OVCAR,40.5 µM
O=C(N/N=C/c1ccccc1)c1cc2c([nH]c3ccccc32)c(-c2cccc([N+](=O)[O-])c2)n1,IC50,UACC-62,1.19 µM
same,IC50,[1],> 100 µM
same,IC50,786-0,3.76 µM
same,IC50,MCF7,2.61 µM
same,IC50,HT-29,1.93 µM
same,IC50,NCI-H460,1.93 µM
same,IC50,K562,1.24 µM
same,IC50,OVCAR,6.14 µM
COc1ccc(-c2nc(C(=O)N/N=C/c3ccccc3Cl)cc3c4ccccc4n(C)c23)cc1,IC50,UACC-62,> 100 µM
same,IC50,[1],> 100 µM
same,IC50,786-0,> 100 µM
same,IC50,MCF7,14 µM
same,IC50,HT-29,> 100 µM
same,IC50,NCI-H460,> 100 µM
same,IC50,K562,> 100 µM
same,IC50,OVCAR,> 100 µM
Cn1c2ccccc2c2cc(C(=O)N/N=C/c3ccccc3Cl)nc(-c3ccccc3)c21,IC50,UACC-62,> 100 µM
same,IC50,[1],> 100 µM
same,IC50,786-0,> 100 µM
same,IC50,MCF7,> 100 µM
same,IC50,HT-29,> 100 µM
same,IC50,NCI-H460,> 100 µM
same,IC50,K562,> 100 µM
same,IC50,OVCAR,> 100 µM
COc1ccc(/C=N/NC(=O)c2cc3c([nH]c4ccccc43)c(-c3ccc([N+](=O)[O-])cc3)n2)cc1,IC50,UACC-62,9.69 µM
same,IC50,[1],7.54 µM
same,IC50,786-0,14.1 µM
same,IC50,MCF7,8.19 µM
same,IC50,HT-29,8.92 µM
same,IC50,NCI-H460,4.58 µM
same,IC50,K562,7.54 µM
same,IC50,OVCAR,21.4 µM
O=C(NN=C1CCCCC1)c1cc2c([nH]c3ccccc32)c(-c2ccc([N+](=O)[O-])cc2)n1,IC50,UACC-62,> 100 µM
same,IC50,[1],> 100 µM
same,IC50,786-0,72.8 µM
same,IC50,MCF7,25.6 µM
same,IC50,HT-29,> 100 µM
same,IC50,NCI-H460,> 100 µM
same,IC50,K562,> 100 µM
same,IC50,OVCAR,> 100 µM
O=C(N/N=C/c1ccccc1Cl)c1cc2c([nH]c3ccccc32)c(-c2ccccc2)n1,IC50,UACC-62,2.16 µM
same,IC50,[1],2.52 µM
same,IC50,786-0,2.16 µM
same,IC50,MCF7,6.13 µM
same,IC50,HT-29,1.25 µM
same,IC50,NCI-H460,4.57 µM
same,IC50,K562,1.45 µM
same,IC50,OVCAR,2.84 µM
O=C(NN=C1CCCCC1)c1cc2c([nH]c3ccccc32)c(-c2ccccc2Cl)n1,IC50,UACC-62,21.6 µM
same,IC50,[1],18.3 µM
same,IC50,786-0,24.5 µM
same,IC50,MCF7,6.19 µM
same,IC50,HT-29,40.4 µM
same,IC50,NCI-H460,54.1 µM
same,IC50,K562,> 100 µM
same,IC50,OVCAR,20.8 µM
COc1ccc(-c2nc(C(=O)NN=C3CCCC3)cc3c2[nH]c2ccccc23)cc1,IC50,UACC-62,76.4 µM
same,IC50,[1],> 100 µM
same,IC50,786-0,> 100 µM
same,IC50,MCF7,> 100 µM
same,IC50,HT-29,> 100 µM
same,IC50,NCI-H460,> 100 µM
same,IC50,K562,> 100 µM
same,IC50,OVCAR,> 100 µM
COc1ccc(/C=N/NC(=O)c2cc3c([nH]c4ccccc43)c(-c3ccccc3)n2)cc1,IC50,UACC-62,65.6 µM
same,IC50,[1],59.4 µM
same,IC50,786-0,> 100 µM
same,IC50,MCF7,11 µM
same,IC50,HT-29,38.5 µM
same,IC50,NCI-H460,59.4 µM
same,IC50,K562,14.6 µM
same,IC50,OVCAR,10 µM
CC(C)=NNC(=O)c1cc2c([nH]c3ccccc32)c(-c2cccc([N+](=O)[O-])c2)n1,IC50,UACC-62,> 100 µM
same,IC50,[1],> 100 µM
same,IC50,786-0,> 100 µM
same,IC50,MCF7,> 100 µM
same,IC50,HT-29,> 100 µM
same,IC50,NCI-H460,> 100 µM
same,IC50,K562,> 100 µM
same,IC50,OVCAR,> 100 µM
O=C(NN=C1CCCCC1)c1cc2c([nH]c3ccccc32)c(-c2ccc(O)cc2)n1,IC50,UACC-62,7.86 µM
same,IC50,[1],7.68 µM
same,IC50,786-0,15 µM
same,IC50,MCF7,8.33 µM
same,IC50,HT-29,10.3 µM
same,IC50,NCI-H460,13.2 µM
same,IC50,K562,10.3 µM
same,IC50,OVCAR,13.2 µM
COc1ccc(-c2nc(C(=O)NN=C3CCCCC3)cc3c2[nH]c2ccccc23)cc1,IC50,UACC-62,11.7 µM
same,IC50,[1],10.3 µM
same,IC50,786-0,18.6 µM
same,IC50,MCF7,9.14 µM
same,IC50,HT-29,14 µM
same,IC50,NCI-H460,20.2 µM
same,IC50,K562,10.3 µM
same,IC50,OVCAR,12.8 µM
COc1ccc(-c2nc(C(=O)N/N=C/c3ccc([N+](=O)[O-])cc3)cc3c2[nH]c2ccccc23)cc1,IC50,UACC-62,> 100 µM
same,IC50,[1],> 100 µM
same,IC50,786-0,> 100 µM
same,IC50,MCF7,> 100 µM
same,IC50,HT-29,> 100 µM
same,IC50,NCI-H460,> 100 µM
same,IC50,K562,> 100 µM
same,IC50,OVCAR,> 100 µM
O=C(N/N=C/c1ccccc1)c1cc2c([nH]c3ccccc32)c(-c2ccccc2)n1,IC50,UACC-62,25.9 µM
same,IC50,[1],11.6 µM
same,IC50,786-0,> 100 µM
same,IC50,MCF7,15.7 µM
same,IC50,HT-29,> 100 µM
same,IC50,NCI-H460,8.49 µM
same,IC50,K562,79.5 µM
same,IC50,OVCAR,10.6 µM
